Test results as given in ChEMBL document CHEMBL4689842, “EUbOPEN Chemogenomics Library wave 1” (2021).

Test system: HEK-293T
Assay: Multiplex assay against HEK293T;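 as to Population Tubulin-Different-Phenotype (%): share of the cells with healthy nuclei that show this phenotype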
Format: toxicity, cell-based
Conditions: human
Procedure, shortened: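 Values for tubulin, mitochondrial-mass and membrane-permeability phenotypes are per cents of cells with healthy nuclei. These cells were identified by CellPathfinder machine-learning gating of live cells that had been stained at seeding with Hoechst33342, BioTracker Green Microtubule Cytoskeleton Dye, MitoTracker Red and Annexin V Alexa Fluor 680 and imaged on a CQ1 microscope at 37°C and 5% CO2 after compound addition. The gating first set Hoechst high-intensity objects apart from normal cells, then split normal cells into healthy, pyknosed or fragmented nuclei, and pyknosed cells into mitotic or apoptotic.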

[1] = 12 h, 1 µM, compound concentration 1 uM, replicate 1
[2] = 12 h, 1 µM, compound concentration 1 uM, replicate 2
[3] = 12 h, 10 µM, compound concentration 10 uM, replicate 1
[4] = 12 h, 10 µM, compound concentration 10 uM, replicate 2
[5] = 24 h, 1 µM, compound concentration 1 uM, replicate 1
[6] = 24 h, 1 µM, compound concentration 1 uM, replicate 2
[7] = 24 h, 10 µM, compound concentration 10 uM, replicate 1
[8] = 24 h, 10 µM, compound concentration 10 uM, replicate 2

CCOC(=O)CCNc1cc(N2CCc3ccccc3CC2)nc(-c2ccccn2)n1
Population Apoptotic (%) [1]: 15%
Population Fragmented Nuclei (%) [1]: 15%
Population Healthy Nuclei (%) [1]: 66%
Population Hoechst High Intensity Objects (%) [1]: 9%
Population Membrane Permeable-Phenotype (%) [1]: 4%
Population Mitochondria Different-Phenotype (%) [1]: 3%
Population Mitotic Cells (%) [1]: 84%
Population Normal (%) [1]: 90%
Population Pyknosed Nuclei (%) [1]: 17%
Population Tubulin-Different-Phenotype (%) [1]: 4%
Total Cell Count [1]: 720
Population Apoptotic (%) [2]: 8%
Population Fragmented Nuclei (%) [2]: 8%
Population Healthy Nuclei (%) [2]: 86%
Population Hoechst High Intensity Objects (%) [2]: 1%
Population Membrane Permeable-Phenotype (%) [2]: 1%
Population Mitochondria Different-Phenotype (%) [2]: 8%
Population Mitotic Cells (%) [2]: 91%
Population Normal (%) [2]: 98%
Population Pyknosed Nuclei (%) [2]: 4%
Population Tubulin-Different-Phenotype (%) [2]: 5%
Total Cell Count [2]: 1753
Population Apoptotic (%) [3]: 22%
Population Fragmented Nuclei (%) [3]: 13%
Population Healthy Nuclei (%) [3]: 54%
Population Hoechst High Intensity Objects (%) [3]: 16%
Population Membrane Permeable-Phenotype (%) [3]: 4%
Population Mitochondria Different-Phenotype (%) [3]: 27%
Population Mitotic Cells (%) [3]: 77%
Population Normal (%) [3]: 83%
Population Pyknosed Nuclei (%) [3]: 32%
Population Tubulin-Different-Phenotype (%) [3]: 31%
Total Cell Count [3]: 622
Population Apoptotic (%) [4]: 26%
Population Fragmented Nuclei (%) [4]: 3%
Population Healthy Nuclei (%) [4]: 87%
Population Hoechst High Intensity Objects (%) [4]: 4%
Population Membrane Permeable-Phenotype (%) [4]: 2%
Population Mitochondria Different-Phenotype (%) [4]: 43%
Population Mitotic Cells (%) [4]: 73%
Population Normal (%) [4]: 95%
Population Pyknosed Nuclei (%) [4]: 8%
Population Tubulin-Different-Phenotype (%) [4]: 56%
Total Cell Count [4]: 1158
Population Apoptotic (%) [5]: 20%
Population Fragmented Nuclei (%) [5]: 12%
Population Healthy Nuclei (%) [5]: 79%
Population Hoechst High Intensity Objects (%) [5]: 4%
Population Mitochondria Different-Phenotype (%) [5]: 2%
Population Mitotic Cells (%) [5]: 79%
Population Normal (%) [5]: 95%
Population Pyknosed Nuclei (%) [5]: 8%
Population Tubulin-Different-Phenotype (%) [5]: 7%
Total Cell Count [5]: 821
Population Apoptotic (%) [6]: 1%
Population Fragmented Nuclei (%) [6]: 23%
Population Healthy Nuclei (%) [6]: 73%
Population Hoechst High Intensity Objects (%) [6]: 2%
Population Membrane Permeable-Phenotype (%) [6]: 5%
Population Mitochondria Different-Phenotype (%) [6]: 1%
Population Mitotic Cells (%) [6]: 98%
Population Normal (%) [6]: 97%
Population Pyknosed Nuclei (%) [6]: 2%
Population Tubulin-Different-Phenotype (%) [6]: 6%
Total Cell Count [6]: 2917
Population Apoptotic (%) [7]: 40%
Population Fragmented Nuclei (%) [7]: 14%
Population Healthy Nuclei (%) [7]: 46%
Population Hoechst High Intensity Objects (%) [7]: 18%
Population Membrane Permeable-Phenotype (%) [7]: 4%
Population Mitochondria Different-Phenotype (%) [7]: 54%
Population Mitotic Cells (%) [7]: 59%
Population Normal (%) [7]: 81%
Population Pyknosed Nuclei (%) [7]: 38%
Population Tubulin-Different-Phenotype (%) [7]: 47%
Total Cell Count [7]: 535
Population Apoptotic (%) [8]: 29%
Population Fragmented Nuclei (%) [8]: 4%
Population Healthy Nuclei (%) [8]: 83%
Population Hoechst High Intensity Objects (%) [8]: 8%
Population Membrane Permeable-Phenotype (%) [8]: 2%
Population Mitochondria Different-Phenotype (%) [8]: 50%
Population Mitotic Cells (%) [8]: 70%
Population Normal (%) [8]: 91%
Population Pyknosed Nuclei (%) [8]: 12%
Population Tubulin-Different-Phenotype (%) [8]: 65%
Total Cell Count [8]: 1034
